Bioassay records: PubChem, The Scripps Research Institute Molecular Screening Center
Rows were chosen to be rich in hits. Some 1.4% of all compounds tested hit in one or more screens of this group.
PAD4 inh: PAD4 (human) enzyme inhibition; recombinant PAD4, RCA probe fluorescence polarization; inhibition, % at 6.36 µM; 330,000 compounds, 0.41% hits; AID 485272;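 active = percent inhibition above a cutoff equal to the mean of all tested compounds plus 3 SD, cut at about 15% in these data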
Fh CTSL1 inh: counter-screen for PFM18AAP inhibitors: inhibitors of F. hepatica cathepsin L1 | AID 1906 | 300,000 compounds, 0.49% hits | inhibition, % at 5.96 µM | recombinant F. hepatica cathepsin L1, Z-Leu-Arg-MCA fluorescence;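 active = inhibition above the mean of all tested compounds plus 3 SD, set per screening campaign, cut at about 17% in these data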
TDP2 absorb: blocks human TDP2 phosphodiesterase activity; O95551; recombinant TDP2, T5PNP hydrolysis, p-nitrophenol absorbance 415 nm; inhibition, % at 12.8 µM; 370,000 compounds, 0.34% hits; AID 720702;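 active = inhibition above the mean of all tested compounds plus 3 SD, set per campaign, cut at about 25% in these data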
Target sequence (O95551 whole entry, looked up): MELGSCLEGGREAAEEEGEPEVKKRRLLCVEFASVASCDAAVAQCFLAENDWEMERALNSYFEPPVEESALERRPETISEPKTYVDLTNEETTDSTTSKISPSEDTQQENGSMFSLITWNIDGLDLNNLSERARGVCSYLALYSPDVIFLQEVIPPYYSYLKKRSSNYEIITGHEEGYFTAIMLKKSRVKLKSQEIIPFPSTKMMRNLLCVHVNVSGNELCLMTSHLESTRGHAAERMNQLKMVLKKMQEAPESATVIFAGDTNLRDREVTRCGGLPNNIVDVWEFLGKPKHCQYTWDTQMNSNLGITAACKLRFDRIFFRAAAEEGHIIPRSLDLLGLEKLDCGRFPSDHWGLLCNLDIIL
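Assay system: Recombinant human TDP2 | Quantity: 120 nM TDP2 per well | Incubation: 2 h at 37 °C | Signal: Epi absorbance | Evaluation: Percent inhibition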
GSTO1 inh: counter-screen for RBBP9 inhibitors: inhibitors of human GSTO1; P78417; recombinant GSTO1, activity-based probe fluorescence polarization; inhibition, % at 5.96 µM; 300,000 compounds, 1.1% hits; AID 1974;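 active = inhibition above the campaign mean inhibition plus 3 SD, cut at about 35% in these data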
Target sequence (P78417 whole entry, looked up): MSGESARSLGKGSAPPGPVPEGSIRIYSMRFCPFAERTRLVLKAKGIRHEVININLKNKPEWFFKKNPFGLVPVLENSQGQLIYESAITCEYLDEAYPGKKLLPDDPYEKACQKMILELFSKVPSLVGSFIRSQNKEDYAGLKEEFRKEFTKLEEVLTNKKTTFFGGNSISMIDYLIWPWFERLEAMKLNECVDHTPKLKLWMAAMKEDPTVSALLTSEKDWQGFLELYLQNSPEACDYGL
Numbers stand for hits; - = inactive; . = no result given.

SMILES	PAD4 inh	Fh CTSL1 inh	TDP2 absorb	GSTO1 inh
CC1(OC(=O)c2ccc(Cl)nc2)C(=O)C=C2C=C(c3ccc(C#N)cc3)OC=C2C1=O (stereo unspecified)	-	-	.	36.0
CCn1c2ccccc2c2cc(NC(=O)COC(=O)c3ccc(NC(=O)CC#N)cc3)ccc21	-	-	-	36
CCCN1CCCc2cc(CN)ccc21	27.6	-	65.5	63.6
NC(=O)C1CCN(c2nc(-c3ccc4c(c3)CCO4)cs2)CC1	.	.	-	.
CNc1oc(Cc2ccccc2)nc1S(=O)(=O)c1ccccc1	-	22	.	-
COc1ccc(-c2nnn3c2Cn2c4ccccc4c(=O)n2[C@@H](C)C3)cc1	.	.	-	.
Cc1cc(C)nc(N(C#N)CC(=O)c2ccccc2)n1	-	69	-	-
CCCN(CCC)c1nc(C#N)nc(N(CCC)CCC)n1	-	18	-	-
COc1cccc2cc(-c3ccccc3)oc12	-	-	-	-
Nc1ccc(C(=O)N(CCO)CCO)cc1	-	-	-	-
O=Cc1ccc(/C=C2\c3ccccc3C(=O)N2c2ccccc2)o1	.	.	-	.
COc1ccc(C=NNC(=O)c2cc(-c3ccc(C)c(C)c3)n[nH]2)cc1OCc1ccccc1	.	.	-	.
C[C@@H]1ON(C)[C@H]2C[C@H]3c4cc(-c5cc6ccccc6o5)ccc4CCN3C[C@@H]12	.	.	-	.
C/C(=N\NC(N)=O)C1(C)CCCCC1	-	-	-	-
Brc1ccc(OCc2nc3ccccc3[nH]2)cc1	-	-	-	36.6
Cc1cc2ncn(/N=C/c3ccc([N+](=O)[O-])s3)c2cc1C	-	-	-	-
COc1ccc(Cl)cc1NC(=S)NNC(=O)CC(C)C	-	26.6	-	-
C/C(=N\NC(N)=S)C12CC3CC(CC(C3)C1)C2	-	18.1	-	-
COc1cccc(COc2nc3c(c(=O)n(C)c(=O)n3C)n2C)c1	-	-	-	36
Cc1cc(C)c2c(N)c(C(=O)Nc3ncc(C)s3)sc2n1	-	17	-	-
COc1ccc(CN2C(=O)CCCC2(C)c2nnnn2-c2ccc3c(c2)OCCO3)cc1 (stereo unspecified)	.	.	-	.
COc1ccc2nc(NC(=O)CN3C(=O)NC4(CCCCC4)C3=O)sc2c1	-	-	-	-
O=C(COC(=O)c1ccc(=O)n(Cc2ccccc2)n1)Nc1ccc2c(c1)OCCO2	-	19	-	-
C[C@H]1[C@@H](OC(=O)NCc2cccnc2)CC[C@@]23CCCN2C(=O)CCC[C@@H]13	.	.	-	.
COC(=O)CCCC1=CC2=CC(=O)C(C)(OC(=O)c3ccc(Cl)nc3)C(=O)C2=CO1 (stereo unspecified)	-	-	.	34.9
SMILES	PAD4 inh	Fh CTSL1 inh	TDP2 absorb	GSTO1 inh
CCOC(=O)C1(Cc2ccccc2)CCN(Cc2cccc(OC)c2O)CC1	-	18	-	-
O=C(CCl)N(c1ccccc1)c1ccccc1	.	.	-	.
CCOc1ccc(Oc2c(Cl)c(Br)nn(Cc3cccc4ccccc34)c2=O)cc1	.	.	-	.
COc1ccc(-n2c(SCC(=O)Nc3ccccc3-c3ccccc3)nnc2-c2ccco2)cc1	.	.	-	.
Cc1ccsc1C=C1C(=O)c2ccccc2C1=O	-	-	-	37.5
c1ccc(-c2nnc3n2N=C(c2ccc4ccccc4c2)CS3)cc1	.	.	-	.
CC(=O)N1CCN(C2=NC(=O)N(c3ccc(Br)cc3)C(=O)C2)CC1	.	.	-	.
CCCCC1=CC2=CC(=O)C(C)(OC(=O)c3cnc4ccccc4n3)C(=O)C2=CO1 (stereo unspecified)	30.9	-	.	-
CC1CC(C)CN(S(=O)(=O)c2ccc(NC(=S)NC(=O)c3ccccc3)cc2)C1 (stereo unspecified)	-	18.9	-	-
COc1ccc(/C(C)=N/OC/C(O)=C(\C#N)c2nc3ccccc3[nH]2)cc1OC	-	-	-	-
CCc1ccc(-c2cc(C)no2)cc1S(=O)(=O)NCCCN1CCN(c2ccccc2)CC1	-	-	-	-
Cc1ccc(Cn2nnc3c2-c2ccccc2S(=O)(=O)N(C(C)(C)C)C3)cc1	.	.	-	.
Cc1ccc(-c2nc3ncccn3c2NC(=O)Nc2ccc(OC(F)(F)F)cc2)cc1	.	.	-	.
COc1cc(/C(C)=N/NC(=S)NC(C)C)cc(OC)c1OC	-	-	-	-
O=C(c1cc(C2CC2)on1)N(C1CCCCC1)C1CCOCC1	.	.	-	.
Oc1cc2c(cc1O)C1c3ccc(O)c(O)c3OCC1(O)C2 (stereo unspecified)	-	-	-	49.0
O=C(COC(=O)CNC(=O)C1CCCCC1)Nc1ccc(Cl)cn1	-	29	-	-
Oc1ccccc1C=Nc1cccc2ccccc12	-	-	-	-
Cc1ccc(-c2c3c(nc4sc(C(N)=O)c(N)c24)CCCC3)o1	-	38	-	-
COc1ccc(OC)c(C(=O)COC(=O)CNC(=O)C2CCCCC2)c1	-	33	-	-
COc1ccc(S(=O)(=O)Nc2ccc(Oc3ccsc3C(=O)O)cc2)cc1	-	-	-	35
CC1(OC(=O)c2ccc(Cl)nc2)C(=O)C=C2C=C3CCCN3C=C2C1=O (stereo unspecified)	-	-	-	35.4
COc1ccc(CCN(Cc2cccs2)S(=O)(=O)c2ccc(C)c(C)c2)cc1OC	.	.	-	.
CCCCN(C(=S)Nc1ccccc1)C1CCS(=O)(=O)C1 (stereo unspecified)	-	18	-	-
COc1ccc(OCC(=O)NNC(=O)c2ccc3c(=O)n4c(nc3c2)CCC4)cc1	-	-	-	37
SMILES	PAD4 inh	Fh CTSL1 inh	TDP2 absorb	GSTO1 inh
CC1=NN(S(=O)(=O)c2ccc(Cl)cc2Cl)C(=O)c2ccccc2O1	-	56.0	-	-
CCC1Oc2ccc(C)cc2N(CC(=O)N(Cc2ccc(C)o2)C2CCCC2)C1=O (stereo unspecified)	-	28	-	-
COc1cc(/C(C)=N\NC(N)=S)cc(OC)c1OC	-	18.0	-	-
Cc1nc2sc(C(=O)NCc3ccncc3)c(N)c2c(C)c1Cl	.	.	-	.
C[C@H]1C2CC(OC(=O)NCCCc3ccccc3)C(C2)[C@H]2CCCCN21 (stereo partly specified)	.	.	-	.
CC(=O)Nc1nc2cc(N)ccc2s1	-	.	-	.
Cc1ccc(N(C)c2nc(N)nc(N)c2N=O)cc1	.	.	-	.
COc1cc2c(cc1OC)C(C1C(=O)CC(C)(C)CC1=O)N(C(=O)CCl)CC2 (stereo unspecified)	-	17.4	-	-
